In the library only some 4.7% were active in any assay of this set; here they are far more common.
AHR activator: human AHR activation | AHR-responsive luciferase reporter cells, luminescence | activation, % at 5 µM | 320,000 tested, 2.5% active; in the data active = activation above about 47%;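 note: 0% = vehicle wells and 100% = reference agonist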
MC4R barr agon: activates human MC4R beta-arrestin recruitment | AID 540308 | 360,000 tested, 0.98% active | activation, % at 8.9 µM | U2OS MC4R beta-arrestin complementation, luminescence; percent of melanotan II response, DMSO zero;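 active = activation above a per-plate cutoff, the mean activation of sample wells on that plate plus 3 SD, cut at about 8% in these data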
m5-HT2A agonist: mouse HTR2A agonism via beta-arrestin recruitment. activation, % at 7.6 µM. CHO-K1 mHTR2A beta-arrestin complementation, luminescence; percent of 30 µM serotonin response. 360,000 tested, 0.66% active;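 active = activation above a run cutoff, the mean activation of all tested compounds plus 3 SD, cut at about 14% in these data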;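 note: 0% = plate median of compound wells and 100% = 30 µM serotonin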
Target sequence (P35363 whole entry, looked up): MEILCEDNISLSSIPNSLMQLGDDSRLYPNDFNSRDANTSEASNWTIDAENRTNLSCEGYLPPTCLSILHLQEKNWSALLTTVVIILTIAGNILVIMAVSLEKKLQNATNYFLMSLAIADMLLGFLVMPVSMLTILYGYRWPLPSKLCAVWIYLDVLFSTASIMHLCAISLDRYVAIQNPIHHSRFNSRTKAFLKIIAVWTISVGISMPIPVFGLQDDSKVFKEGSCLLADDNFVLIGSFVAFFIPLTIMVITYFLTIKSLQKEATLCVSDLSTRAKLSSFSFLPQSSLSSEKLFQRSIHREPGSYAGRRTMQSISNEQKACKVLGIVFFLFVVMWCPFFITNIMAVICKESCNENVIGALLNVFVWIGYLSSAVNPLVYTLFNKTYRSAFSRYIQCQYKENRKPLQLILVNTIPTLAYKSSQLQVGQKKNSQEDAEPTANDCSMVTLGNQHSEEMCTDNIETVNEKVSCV
GAA850 FXN act: frataxin GAA850 promoter activation. HEK293 lucGAA850 FXN promoter luciferase reporter, 24 h; percent of 10 µM SAHA response. activation, % at 6 µM. 360,000 tested, 0.56% active;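 active = activation above the average of all compounds screened plus 3 SD, cutoff fixed separately per campaign, cut at about 7.5% in these data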;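 note: 0% = DMSO wells and 100% = 10 µM SAHA wells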
MC4R antagonist: blocks human MC4R cAMP signaling; P32245; MC4R-expressing cells, MTII-stimulated cAMP, LANCE TR-FRET; inhibition, % at 6.5 µM; 360,000 tested, 0.48% active; AID 540295;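 active = inhibition above its plate's cutoff, the mean of tested wells on that plate plus 3 SD, cut at about 29% in these data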;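 note: 0% = Melanotan II alone and 100% = Melanotan II plus saturating MCL0020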
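Assay system: U2OS-MC4R stable cell line; Also added: Melanotan II; Technique: Eu-cAMP/anti-cAMP TR-FRET, emission 671 nm; Times: 30-min compound, 1-h challenge, 1-h detection, room temperature.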
The depositor's hits bear a star.

How did CC(C)C(c1nnnn1Cc1ccccc1)N(CCCO)Cc1cc2cc3c(cc2[nH]c1=O)OCO3 (centres undefined) do in these assays?
AHR activator: 64.0*; MC4R barr agon: 0.7; m5-HT2A agonist: 2.6; GAA850 FXN act: 2.8; MC4R antagonist: -1.4

What do the screens show for `O=C(COC(=O)c1ccccc1O)Nc1cccnc1Cl`?
AHR activator: 9.4; MC4R barr agon: -0.7; m5-HT2A agonist: -0.1; GAA850 FXN act: 3.5; MC4R antagonist: -2.5

Results for Cc1cccc(Nc2c(O)nc[nH]c2=O)c1 ?
MC4R barr agon: -1.3; m5-HT2A agonist: -4.4; GAA850 FXN act: -0.4; MC4R antagonist: -2.2

What do the screens show for `COc1cc(/C=C2/NC(=O)NC2=O)cc(Br)c1OCc1cccc(C(=O)O)c1`?
AHR activator: 2.5; MC4R barr agon: -1.6; m5-HT2A agonist: -2.0; GAA850 FXN act: 1.7; MC4R antagonist: -3.9

How did COc1ccc(Cl)cc1NC(=O)Nc1cc(C)on1 do in these assays?
AHR activator: 55.4*; MC4R barr agon: 3.2; m5-HT2A agonist: -7.0; GAA850 FXN act: -1.4; MC4R antagonist: 4.8

How did c1ccc2c(c1)nc(Nc1ccc3c(c1)OCO3)c1nnnn12 do in these assays?
AHR activator: 120.0*; MC4R barr agon: 0.1; m5-HT2A agonist: 4.4; GAA850 FXN act: 3.9; MC4R antagonist: -2.5

What do the screens show for `Nc1nc(CSC(=S)N2CCOCC2)nc(Nc2ccc(F)cc2)n1`?
AHR activator: 22.5; MC4R barr agon: 1.2; m5-HT2A agonist: 2.1; GAA850 FXN act: 5.7; MC4R antagonist: 11.4

How did CCN(CC)S(=O)(=O)c1ccc(C(=O)Nc2cc3oc4ccccc4c3cc2OC)cc1 do in these assays?
AHR activator: 51.4*; MC4R barr agon: 2.4; m5-HT2A agonist: -2.5; GAA850 FXN act: 1.8; MC4R antagonist: 6.0

How did COc1ccc(CC(=O)Nc2ccc(F)c(F)c2F)cc1S(=O)(=O)N1CCOCC1 do in these assays?
AHR activator: 0.5; MC4R barr agon: 0.2; m5-HT2A agonist: 1.1; GAA850 FXN act: -0.1; MC4R antagonist: 8.8

Results for N#Cc1cc2c(N)c(C(=O)Nc3ccccc3)sc2nc1N ?
AHR activator: 64.2*

Results for NC(=O)c1ccc(NCCc2cccs2)cc1 ?
m5-HT2A agonist: -3.0

What do the screens show for `Cc1ccc(-c2nc(SC(C)C(=O)N3CCCC3)n[nH]2)cc1` (centres undefined)?
AHR activator: 12.2; MC4R barr agon: -0.3; m5-HT2A agonist: -4.0; GAA850 FXN act: 1.9; MC4R antagonist: 1.6

How did COc1ccc(CC(=O)Nc2cc(F)ccc2F)cc1S(=O)(=O)N1CCOCC1 do in these assays?
MC4R barr agon: -1.2; m5-HT2A agonist: 1.7; GAA850 FXN act: -0.4; MC4R antagonist: 5.8

Results for Cn1c(NC(=O)/C=C/c2ccccc2)cc(=O)n(C)c1=O ?
AHR activator: 77.6*; MC4R barr agon: 1.4; m5-HT2A agonist: 3.2; GAA850 FXN act: 5.7; MC4R antagonist: 9.0

What do the screens show for `Cc1ccc(-c2nnc3ccc(SCC(=O)Nc4cc(C)on4)nn23)cc1`?
AHR activator: 6.7; MC4R barr agon: -1.0; m5-HT2A agonist: -0.5; GAA850 FXN act: -0.9; MC4R antagonist: 6.7

How did CCOC(=O)c1c(C)[nH]c(C(=O)CN2CC(C)OC(C)C2)c1C (centres undefined) do in these assays?
AHR activator: 0.6; MC4R barr agon: 3.0; m5-HT2A agonist: 16.7*; GAA850 FXN act: -2.4; MC4R antagonist: 8.2

Results for O=S(=O)(NN=C1CCCCCCC1)c1ccccc1 ?
MC4R barr agon: -0.8; m5-HT2A agonist: 5.7; GAA850 FXN act: -0.6; MC4R antagonist: 15.8

What do the screens show for `Cc1ccc(NC(=O)Cn2ccnc2)cc1C`?
AHR activator: 58.7*; MC4R barr agon: -0.8; m5-HT2A agonist: -2.5; GAA850 FXN act: -0.1; MC4R antagonist: 11.0

What do the screens show for `N=C1C(=O)OCC1c1ccccc1NC(=O)c1ccccc1` (centres undefined)?
AHR activator: 1.7; MC4R barr agon: -1.5; m5-HT2A agonist: -2.5; GAA850 FXN act: 1.1; MC4R antagonist: -3.4

Results for CCOc1ncccc1C(=O)N=c1sccn1C ?
AHR activator: 60.4*; MC4R barr agon: -2.6; m5-HT2A agonist: 2.2; GAA850 FXN act: -2.1; MC4R antagonist: 5.2

What do the screens show for `O=C(/C=C/c1ccco1)NC(=S)Nc1ccc(N2CCOCC2)c(Cl)c1`?
AHR activator: 12.7; MC4R barr agon: 22.1*; m5-HT2A agonist: 2.3; GAA850 FXN act: -0.9; MC4R antagonist: -28.9

Results for CCOC(=O)c1cnc(-c2ccccc2O)nc1Cl ?
AHR activator: 2.7; MC4R barr agon: -0.6; m5-HT2A agonist: -0.3; GAA850 FXN act: 3.5; MC4R antagonist: 1.6

What do the screens show for `Cc1cccc(-c2n[nH]c(=S)n2/N=C/c2cccs2)c1`?
AHR activator: 12.8; MC4R barr agon: -0.2; m5-HT2A agonist: 5.5; GAA850 FXN act: 1.1; MC4R antagonist: 25.0

Results for O=C(Nc1nnc(SCc2ccc(Cl)cc2)s1)c1ccco1 ?
AHR activator: 0.8; MC4R barr agon: 8.8*; m5-HT2A agonist: -6.1; GAA850 FXN act: 0.9; MC4R antagonist: -2.8

What do the screens show for `Cc1[nH]c2ccccc2c1N=Nc1ccccc1C(=O)O`?
AHR activator: 74.9*; MC4R barr agon: -3.1; m5-HT2A agonist: 1.7; GAA850 FXN act: 2.5; MC4R antagonist: -6.2

How did c1ccc(Nc2nc3ccccc3n3nnnc23)cc1 do in these assays?
AHR activator: 33.4; MC4R barr agon: 3.0; m5-HT2A agonist: 6.6; GAA850 FXN act: 6.0; MC4R antagonist: -6.0

Results for Cc1ccc(C2NC(=O)c3c(sc(C)c3C)N2)c(O)c1 (centres undefined) ?
AHR activator: 49.1*; MC4R barr agon: -1.9; m5-HT2A agonist: 1.4; GAA850 FXN act: 4.6; MC4R antagonist: 0.1

How did COC(=O)c1sc(NC(=O)COc2cccc3ccccc23)nc1C do in these assays?
AHR activator: 3.8; MC4R barr agon: 8.4*; m5-HT2A agonist: -3.6; GAA850 FXN act: -1.7; MC4R antagonist: -2.9

How did COc1ccc(C(=O)c2c3ccccc3[n+]([O-])n2CCC(N)=O)cc1 do in these assays?
AHR activator: 4.1; MC4R barr agon: -0.8; m5-HT2A agonist: 3.5; GAA850 FXN act: 2.1; MC4R antagonist: -7.9

Results for N#CC1=C(N)SC(N)=C(C#N)C1CCc1ccccc1 ?
AHR activator: 86.0*; MC4R barr agon: 3.0; m5-HT2A agonist: 6.8; GAA850 FXN act: 0.9; MC4R antagonist: 7.0

What do the screens show for `O=C(O)/C=C\C(=O)Nc1ccccc1C#Cc1ccc(Br)cc1`?
AHR activator: 68.6*; MC4R barr agon: -0.9; m5-HT2A agonist: -2.0; GAA850 FXN act: 3.2; MC4R antagonist: 10.4

Compound activity deposited in PubChem by The Scripps Research Institute Molecular Screening Center.
